Source: PubChem BioAssay
An excerpt weighted towards active compounds, which were near 1.6% of everything screened.
PG9 Ab binder – small molecules binding HIV-1 gp120 antibody PG9 | TR-FRET gp120-PG9 antibody binding | inhibition, % at 6.7 µM | 0.43% of 360,000 active; in the data active = inhibition above about 8.5%
PKA-R2B act – activates the human PKA-R2B holoenzyme complex; PKA-R2B holoenzyme dissociation, Cy5-IP20 fluorescence polarization; R2B truncated from residue 108, S112A mutant; 0% DMSO only, 100% 113 µM cGMP; activation, % at 11.4 µM; 0.079% of 340,000 active;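 active = activation above a cutoff set at the mean over all compounds plus 3 SD, cut at about 18% in these data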;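 note: higher means more holoenzyme dissociation and a rise in polarization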
PKA-R1A activ – activates the PKA-R1A holoenzyme complex | AID 504707 | activation, % at 11.4 µM | 0.083% of 340,000 active | PKA-R1A dissociation, Cy5-IP20 fluorescence polarization; scaled: DMSO 0%, 113 µM cGMP 100% | P00514+P68181;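 active = percent activation above the mean of all tested compounds plus 3 SD, cut at about 19% in these data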;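 note: higher means more PKAc released from R1A so a rise in polarization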
NR1D1 modulator – modulators of human Rev-erb alpha DNA binding; Rev-erbα–FITC-DNA binding, fluorescence polarization, 90 min; activity, % at 10 µM; 0.79% of 370,000 active;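 active = activity above about 14%, limit read from the data; passing the limit was not always enough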;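 note: 0% = DMSO wells with 35 nM protein and 100% = DMSO wells with 750 nM protein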
Target sequence (P20393 whole entry, looked up): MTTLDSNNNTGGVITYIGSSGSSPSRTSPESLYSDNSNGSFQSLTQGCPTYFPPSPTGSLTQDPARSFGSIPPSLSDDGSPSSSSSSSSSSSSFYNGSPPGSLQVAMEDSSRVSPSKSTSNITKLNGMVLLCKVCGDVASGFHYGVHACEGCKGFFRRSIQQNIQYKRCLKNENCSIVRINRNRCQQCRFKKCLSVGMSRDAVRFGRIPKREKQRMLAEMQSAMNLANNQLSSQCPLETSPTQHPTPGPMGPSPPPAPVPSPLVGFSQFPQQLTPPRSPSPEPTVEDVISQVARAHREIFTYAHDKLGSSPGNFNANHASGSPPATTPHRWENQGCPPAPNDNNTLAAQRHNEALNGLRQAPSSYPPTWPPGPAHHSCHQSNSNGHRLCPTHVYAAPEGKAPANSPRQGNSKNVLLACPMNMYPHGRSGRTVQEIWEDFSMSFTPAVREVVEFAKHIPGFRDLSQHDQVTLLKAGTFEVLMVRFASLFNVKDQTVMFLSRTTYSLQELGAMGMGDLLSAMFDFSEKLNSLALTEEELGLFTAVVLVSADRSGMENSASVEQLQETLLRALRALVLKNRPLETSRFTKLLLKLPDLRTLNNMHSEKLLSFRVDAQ
NR2E3 ag-1 – NR2E3 (human) agonism; Q9Y5X4; GST-NR2E3/biotin-RetCOR TR-FRET, 1536-well; inhibition of corepressor binding, % at 4.78 µM; 0.12% of 320,000 active; AID 2300;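 active = percent inhibition above the cutoff of mean plus 3 SD of all tested compounds, set per screening campaign, cut at about 20% in these data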;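 note: 0% = DMSO wells and 100% = biotin wells as full block of FRET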
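Material: NR2E3–RetCOR corepressor complex / Incubation: Compound–protein incubation for 5 h at 4 °C / Dosing: compound at 4.8 µM, single dose / Detection: time-resolved FRET / Benchmarks: high control biotin, low control 0.6% DMSO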
NR2E3 ag-2 – agonists of human NR2E3 nuclear receptor; AID 602229; 0.35% of 360,000 active; inhibition of corepressor binding, % at 3.98 µM; CHO-S Gal4-NCOR/VP16-NR2E3 two-hybrid, luciferase;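 active = inhibition above the mean of all tested compounds plus 3 SD, cut at about 70% in these data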;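 note: 0% = DMSO with NR2E3 transfected cells and 100% = cells lacking NR2E3 construct; higher means lower luciferase signal from less NR2E3 corepressor binding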
PG9 binder conf – confirmation of small molecules binding HIV-1 gp120 antibody PG9. 90% of 1,500 active. TR-FRET PG9 antibody binding, biochemical. shares compounds with PG9 Ab binder. inhibition, % at 6.7 µM; in the data active = inhibition above about 9%
PGV04 counter – binds control antibody PGV04 in PG9 binder counter-screen | TR-FRET PGV04 antibody-gp120 binding, biochemical | shares compounds with PG9 Ab binder | inhibition, % at 6.7 µM | AID 651604 | 95% of 1,500 active; in the data active = inhibition above about 9.5%
PG9 binder DR – small molecules binding HIV-1 gp120 antibody PG9 | 95 tested, under 10 active | shares compounds with PG9 Ab binder | IC50, µM | AID 651848 | TR-FRET PG9 antibody-gp120 binding inhibition; in the data active = IC50 below about 10 µM
PGV04 DR counter – counter-screen for PG9 binders: binding to control antibody PGV04; shares compounds with PG9 Ab binder; AID 651937; IC50, µM; 20% of 95 active; TR-FRET binding to control antibody PGV04
PG126 DR counter – PG126 binding, dose response counter-screen | shares compounds with PG9 Ab binder | TR-FRET binding to antibody PG126, counterscreen | IC50, µM | 20% of 95 active | AID 651939
Active calls of the source: *; i = inactive; / = no result given; ! = not confirmed by another sample. Cut-off read from the data, not from the text of the source, unless noted: active = IC50 below about 9 µM; inactive = the rest.

SMILES | PG9 Ab binder | PKA-R2B act | PKA-R1A activ | NR1D1 modulator | NR2E3 ag-1 | NR2E3 ag-2 | PG9 binder conf | PGV04 counter | others
CC1(C)CC1C(=O)Nc1ccc([N+](=O)[O-])cc1Br (configuration not stated) | 1 | 6 | 0 | -2 | -1 | -12 | / | /
CCOC(=O)CNC(=S)N(CCCN1CCN(C)CC1)Cc1cccs1 | 13* | 4 | -13 | 2 | 1 | -17 | 5 | 9.8*
CCCc1cc(=O)oc2cc(OCC(=O)Nc3ccc(S(N)(=O)=O)cc3)ccc12 | 18* | -5 | -8 | 11 | 1 | 8 | 24* | 22* | PG9 binder DR=>67;PGV04 DR counter=>67;PG126 DR counter=>67
O=C(Nc1cccc(Cl)c1Cl)C1CCN(c2ncccn2)CC1 | 9.2* | -5 | 4 | 4 | 3 | -5 | 13* | 14*
COc1ccccc1CNC(=O)c1cccc(S(=O)(=O)N2CCN(c3ccc(F)cc3)CC2)c1 | -2 | -5 | -3 | -2 | 2 | -5 | / | /
COc1ccc(CNS(=O)(=O)CC2NCCc3ccccc32)cc1 (configuration not stated) | / | / | / | -3 | / | / | / | /
COc1cc2[nH]c(=S)n(NC(=O)c3ccccc3)c(=O)c2cc1OC | 16* | -11 | -2 | 6 | 1 | -5 | 18* | 16* | PG9 binder DR=>67;PGV04 DR counter=i;PG126 DR counter=i
Cc1ccc2[nH]c3c(=S)nc[nH]c3c2c1 | 72* | -3 | 4 | -4 | -2 | -27 | 44* | 21* | PG9 binder DR=>67;PGV04 DR counter=i;PG126 DR counter=i
N/C(=N\OC(=O)c1ccccc1)c1ccccn1 | -2 | 4 | 6 | 2 | 4 | -132 | / | /
CCOc1ccc(-n2c(SCC(=O)Nc3ccc4cn[nH]c4c3)nnc2-c2ccncc2)cc1 | / | / | / | -2 | / | / | / | /
c1ccc(-c2nc(-c3ccc(-c4ccon4)s3)no2)cc1 | 0 | -7 | 8 | 10 | 2 | -59 | / | /
CCOC(=O)N1CCC(NC(=O)c2cc(-c3ccc(OC)cc3)nc3ccccc23)CC1 | 9.5* | -10 | -6 | 6 | 0 | -20 | 8 | 11*
COC(=O)Nc1sc2c(c1C(=O)NCc1ccco1)CCCC2 | -3 | 1 | 5 | 3 | 1 | 21 | / | /
NC(=O)c1c(NC(=O)c2ccc([N+](=O)[O-])o2)sc2c1CCCC2 | 0 | -2 | -9 | -2 | 5 | 5 | / | /
CCCCOc1cccc(C2/C(=C(\O)c3ccc4c(c3)OCCO4)C(=O)C(=O)N2CCN2CCOCC2)c1 (configuration not stated) | 10* | 5 | 2 | 0 | 16 | 5 | 18* | 31*
CCN(CC)c1ccc2cc(-c3nc4ccccc4n3C)c(=O)oc2c1 | 10* | -10 | 4 | 11 | 3 | -44 | 11* | 17*
CN(C)S(=O)(=O)c1ccc(N2CCCC2)c(C(=O)NCc2cccc(C(F)(F)F)c2)c1 | 12* | -7 | -10 | 7 | -3 | -5 | 17* | 25*
N#Cc1c(-c2ccccc2)nc(SCC(=O)Nc2ccc(OC(F)(F)Cl)cc2)[nH]c1=O | 8.8* | -10 | 9 | 0 | 13 | -19 | 18* | 22*
CC(=O)c1ccc(N2CCN(C(=O)c3ccc(-c4ccccc4)cc3)CC2)cc1 | 26* | 12 | 6 | 6 | 6 | -31 | 44* | 54*
CCN1CCN(C(=O)c2cc(COc3c(C)cccc3C)on2)CC1 | -2 | 11 | 3 | -2 | 1 | -22 | / | /
O=c1cnn([C@@H]2O[C@H](CO)[C@@H](O)[C@H]2O)c(=O)[nH]1 | / | -7 | -9 | / | 4 | -5 | / | /
CCCn1c(=O)c(C(=O)NCC2CCCO2)c(O)c2ccccc21 (configuration not stated) | 8.6* | -10 | -15 | 9 | 4 | -21 | 12* | 16*
COC(=O)c1cc(NC(=O)NC2CCCCN(Cc3ccc(Cl)cc3)C2=O)cc(C(=O)OC)c1 (configuration not stated) | / | / | / | 5 | / | / | / | /
CCOC(=O)Cn1c(=NC(=O)c2sc3ccccc3c2Cl)sc2cc(S(N)(=O)=O)ccc21 | 9.9* | -1 | -6 | 0 | -26 | -15 | 12* | 28*
CCCCNC(=O)NS(=O)(=O)c1ccc(NC(=O)CSc2nnc(-c3cccs3)n2-c2ccc(OC)cc2)cc1 | / | / | / | -4 | / | / | / | /
SMILES | PG9 Ab binder | PKA-R2B act | PKA-R1A activ | NR1D1 modulator | NR2E3 ag-1 | NR2E3 ag-2 | PG9 binder conf | PGV04 counter | others
O=C(C[C@H]1CC[C@@H](NC(=O)Nc2ccc3c(c2)OCO3)[C@@H](CO)O1)NCc1ccccc1 | 14* | / | / | 5 | / | / | 8 | 19*
O=C(c1cc(COc2ccc3ncccc3c2)on1)N1CCC(O)CC1 | -1 | 2 | 7 | -2 | 1 | -26 | / | /
CCOc1ccc(Nc2nc3ccccc3c(=O)s2)cc1 | 17* | -7 | -11 | 19 | 7 | 14 | 18* | 20*
CCCCCCCCN1C(=O)[C@@H](CC(=O)N2CCN(C(=O)OCC)CC2)C[C@@]2(C(=O)OC)C1=C[C@H](COCc1ccccc1)O[C@@H]2C | / | / | / | -1 | / | / | / | /
CCOc1ccc2nc(NC(=O)C3CCN(S(=O)(=O)c4cnc[nH]4)CC3)sc2c1 | 2 | 5 | -6 | 0 | 4 | -42 | / | /
Cc1cc(N2C(=O)C(O)=C(C(=O)c3cc4ccccc4o3)C2c2ccc(OC(C)C)cc2)no1 (configuration not stated) | 7 | 1 | 5 | 0 | 11 | -55 | / | /
CN1CCc2cccc3c2[C@H]1Cc1ccc(O)c(O)c1-3 | 11*! | -4 | 5 | -3 | 3 | -4 | 12* | 15*
CCc1cccc(C)c1NC(=O)c1cc(=O)[nH]c2ccc(S(=O)(=O)N3CCOCC3)cc12 | 14* | 2 | -11 | -1 | 1 | 5 | 18* | 28*
COc1ccc(Cl)cc1NC(=O)c1nnn(CC(=O)Nc2ccc3c(c2)OCO3)c1N | 10* | 8 | -3 | -8 | 9 | -2 | 20* | 27*
O=c1[nH]c2ccc(Cl)cc2c(O)c1Cc1ccccc1 | 9.0* | -5 | 4 | 4 | 4 | -16 | 11* | 14*
Cc1ccc(-c2noc(-c3cccs3)n2)cc1 | 8.8* | 14 | 5 | 8 | -2 | -115 | 26* | 28*
Cc1cccc(NC(=O)c2cc(NC(=O)c3ccco3)ccc2N2CCCCC2)c1 | / | -10 | -4 | 10 | 3 | -5 | / | /
Cc1cccc(C)c1NC(=O)CSc1cc(C(=O)c2nccn2C)c2ccccc2n1 | 14* | -3 | -3 | -1 | 2 | 10 | 41* | 58*
